Data published in PubChem BioAssay AID488934 (Broad Institute, 2010).
Inconclusive results are not listed. The source made the active and inactive calls.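 How the source made its calls: active means compounds raising caspase signal whose fitted AC50 lies at or below the top valid dose tested; inconclusive means flat curve at 30 to 70 percent activity, or a poor fit; inactive means the rest.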

Tests used:
[1] = test system: Mel501 melanoma cells, caspase-3/7 Glo luminescence, 6 h; experiment: caspase-3/7 activation in A1-dependent Mel501 cells, dose response, A1 (Bcl2A1) inhibitor project, cell-based, human Mel501, dry powder (AID 488934)
Procedure, shortened: (§1)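 Material: human Mel501 melanoma cell line; timing: 6 h compound exposure at 37 °C, 1 h substrate incubation; detection: luminescence from DEVD-linked luciferin caspase-3/7 substrate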

[2] = as above; conditions: Mel501 melanoma cells, caspase-3/7 Glo luminescence, 6 h
Procedure, shortened: as §1

SMILES: Cc1cccc(NC(=O)/C(C#N)=C/c2cn(CC(=O)NCc3ccco3)c3ccccc23)c1
- AC50 [1]: > 150 µM (inactive)

SMILES: CCc1nnc(NC(=O)c2nc(S(=O)(=O)Cc3ccccc3)ncc2Cl)s1
- caspase activation ([2]; at 150 µM (top of the series)): -0.521% (inactive)

SMILES: C=C1[C@@H](C)[C@H]2[C@H](Cc3ccccc3)NC(=O)[C@]23OC(=O)/C=C\[C@H](O)CCC[C@@H](C)C/C=C/[C@H]3[C@@H]1O
- caspase activation ([2]; at 150 µM (top of the series)): 0.77% (inactive)

SMILES: Cc1c(CCOC(=O)c2ccc(N3CCOCC3)c([N+](=O)[O-])c2)sc[n+]1CC#N
- AC50 [1]: 18.8 µM

SMILES: O=C(CCl)N=c1sccn1Cc1ccccc1Cl
- caspase activation ([2]; at 150 µM (top of the series)): 2.16% (inactive)

SMILES: COc1ccc(N(C(=O)CCl)C(C(=O)NCCc2ccccc2)c2cccs2)cc1Cl (stereo not drawn)
- AC50 [1]: 30.1 µM

SMILES: Cc1ccc(Sc2c([N+](=O)[O-])c(=O)n(C)c3ccccc23)cc1
- AC50 [1]: 69.7 µM

SMILES: Cc1cccc(CS(=O)(=O)c2ncc(Cl)c(C(=O)Nc3nnc(C(C)C)s3)n2)c1
- caspase activation ([2]; at 150 µM (top of the series)): -1.69% (inactive)

SMILES: COc1cccc(C(=O)C(C#N)=C(SC)SC)c1
- caspase activation ([2]; at 150 µM (top of the series)): -0.394% (inactive)

SMILES: Nc1nc(F)nc2c1ncn2[C@@H]1O[C@H](CO)[C@@H](O)[C@H]1O
- caspase activation ([2]; at 150 µM (top of the series)): 0.438% (inactive)

SMILES: CCc1cc2c(=O)c(-c3cnn(-c4ccccc4)c3)c(C)oc2cc1OCC(=O)Nc1cccc(C)c1
- caspase activation ([2]; at 150 µM (top of the series)): 0.716% (inactive)

SMILES: CCOC(=O)CSC1=N/C(=C/c2ccc(-n3cncn3)cc2)C(=O)N1C(C)=O
- caspase activation ([2]; at 150 µM (top of the series)): 0.822% (inactive)

SMILES: Cc1cc(C(=O)CCl)c(C)n1CCc1ccc(Cl)cc1
- AC50 [1]: 17.8 µM

SMILES: Cn1c(=NC(=O)CCl)sc2ccccc21
- caspase activation ([2]; at 150 µM (top of the series)): 0.601% (inactive)

SMILES: O=C(Oc1cccc(/C=N/Nc2nc(Nc3ccccc3)nc(N3CCOCC3)n2)c1)c1ccco1
- caspase activation ([2]; at 150 µM (top of the series)): 0.28% (inactive)

SMILES: CCSc1nnc(NC(=O)c2nc(S(=O)(=O)Cc3ccc(F)cc3)ncc2Cl)s1
- caspase activation ([2]; at 150 µM (top of the series)): -2.12% (inactive)

SMILES: CC(C)(C)n1nc(-c2ccc(Cl)cc2)c2c(N)ncnc21
- caspase activation ([2]; at 150 µM (top of the series)): 2.25% (inactive)

SMILES: Cc1c(C=O)c(C=O)c(C)n1Cc1ccccc1
- AC50 [1]: > 150 µM (inactive)

SMILES: C=C1[C@@H](C)[C@H]2[C@H](Cc3ccccc3)NC(=O)[C@]23[C@H](OC(C)=O)/C=C/[C@](C)(O)C(=O)[C@@H](C)C/C=C/[C@H]3[C@@H]1O
- caspase activation ([2]; at 150 µM (top of the series)): 0.757% (inactive)

SMILES: CC(=O)N[C@H]1[C@H](O[C@H]2CC[C@@]3(C)C(CC[C@]4(C)C3CC=C3[C@@H]5CC(C)(C)CC[C@]5(C(=O)OC5OCC(O)C(O)C5O)C(O)C[C@]34C)C2(C)C)O[C@H](COC2OCC(O)C(OC3OCC(O)C(O)C3O)C2O)[C@@H](O[C@@H]2O[C@@H](C)[C@H](O)[C@@H](O)[C@H]2O[C@@H]2O[C@@H](C)[C@H](O)[C@@H](O)[C@H]2O)[C@@H]1O (stereo partly drawn)
- caspase activation ([2]; at 135 µM (top of the series)): -0.618% (inactive)

SMILES: COc1cc(/C=C(/C#N)c2nc3ccccc3[nH]2)ccc1OCC(=O)Nc1ccccc1C(C)C
- caspase activation ([2]; at 150 µM (top of the series)): 1.07% (inactive)

SMILES: Cc1ccc(CS(=O)(=O)c2ncc(Cl)c(C(=O)Nc3nnc(C(C)C)s3)n2)cc1
- caspase activation ([2]; at 150 µM (top of the series)): -1.79% (inactive)

SMILES: C/C1=C/C(=O)O[C@@H]2C[C@@H](CC[C@H](C)/C=C\CC1)O[C@@](O)(C1CSC(=O)N1)C2 (stereo partly drawn)
- caspase activation ([2]; at 150 µM (top of the series)): 0.0337% (inactive)
